Publication PMC4007056 (Molecular cancer therapeutics, 2014)

Columns and labels:
[1] = test system: intracranial HIFko tumors; experiment: in vivo homing of intravenously injected phage; parameters: species or system mouse; details: intravenous injection; compared to control phage; mean of three experiments
Method in brief: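 T7Select415-1 phage displaying the peptide were injected into the tail vein of mice bearing intracranial HIFko tumors and circulated 15 min. Tissues were excised and phage recovered and amplified in E. coli BLT5615. Non-recombinant control phage was injected into a separate mouse, and homing was expressed relative to it. Mean of three experiments, ±SEM.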

[2] = test system: i.c. HIFko tumor derived cell suspension; experiment: ex vivo binding of individual phage to tumor-derived cell suspension; type: cell-based, mouse; details: cell suspension from tumor containing brain relative to normal brain
[3] = test system: i.c. tumors derived from MDGI expressing U87MG cells; type: in vivo, mouse; details: MDGI expressing versus control U87MG tumors; fluorescein-conjugated peptide i.v.
[4] = test system: tumors derived from VEGF-expressing HIFko cells; experiment: in vivo homing of fluorescein-conjugated peptide, VEGF-expressing HIFko tumors; parameters: species or system mouse; details: fluorescein-conjugated peptide i.v., 60 min; i.c. tumors
Method in brief: (§1)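 Athymic female Balb/c nu-nu mice (4–6 wk) with intracranial tumors, used 10–21 days after inoculation. Fluorescein-labelled peptide (100 µM, 100 µl/animal) was injected into the tail vein and circulated 60 min. Mice were perfused through the […] and tumors excised. Frozen sections (5–10 µm) were stained with rabbit anti-FITC, anti-PECAM-1 for vessels and DAPI, then examined by fluorescence microscopy.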

[5] = test system: orthotopic MDA-MB-231 human breast cancer xenografts; experiment: in vivo homing of fluorescein-conjugated peptide, MDA-MB-231 xenografts; parameters: species or system mouse; details: fluorescein-conjugated peptide i.v., 60 min
Method in brief: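 Athymic female Balb/c nu-nu mice (4–6 wk) bearing xenografts received fluorescein-labelled peptide intravenously, circulated one hour. Frozen sections (5–10 µm) were stained with rabbit anti-FITC and anti-PECAM-1 antibodies, Alexa-conjugated secondaries and DAPI, then examined under a fluorescence microscope.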

[6] = test system: intracranial U87MG human glioma; experiment: in vivo homing of fluorescein-conjugated peptide, i.c. U87MG glioma; parameters: species or system mouse; details: fluorescein-conjugated peptide i.v., 60 min
Method in brief: as §1

[7] = test system: subcutaneous tumors established from the HIFko cells; experiment: in vivo homing of fluorescein-conjugated peptide, subcutaneous HIFko tumors; parameters: species or system mouse; details: fluorescein-conjugated peptide i.v., 60 min
Method in brief: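 Athymic female Balb/c nu-nu mice (4–6 wk) were grafted subcutaneously on the abdominal side with 5×10^6 HIFko cells. Fluorescein-labelled peptide was given intravenously and circulated one hour. Frozen tissue sections (5–10 µm) were stained with rabbit anti-FITC antibody, Alexa-conjugated secondary antibody and DAPI, then viewed by fluorescence microscopy.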

[8] = test system: rat BT4C glioma xenografts; experiment: in vivo homing of fluorescein-conjugated peptide, BT4C glioma; parameters: species or system mouse; details: fluorescein-conjugated peptide i.v., 60 min
Method in brief: as §1

[9] = test system: intracranial HIFko tumors; experiment: treatment of intracranial HIFko tumor-bearing mice with targeted Cbl; type: in vivo, mouse
Method in brief: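 Athymic female Balb/c nu-nu mice (4–6 wks) bearing intracranial HIFko tumours were randomised to groups of 4 from day 5 post-implantation. They received i.v. PBS, peptide–drug conjugate (5 mg/kg), or free drug at the same molar amount, every second day. Body weight was monitored, and mice were sacrificed once weight loss exceeded 10%.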

Substance: CGLSGLGVA [phage 36]
- accumulation in other organs (liver, kidney, lung, normal brain) [1]: negligible accumulation
- brain tumor to normal brain ratio of ex vivo phage binding [2]: over 80

Substance: CSESGLGVA [phage 34]
- brain tumor to normal brain ratio of ex vivo phage binding [2]: about 13

Substance: H-ACGLSGLGVA-NH2 [CooP]
- effect of MDGI-expression on peptide homing to i.c. U87MG tumors [3]: substantially increased
- homing to tumors derived from VEGF-expressing HIFko cells [4]: did not home
- homing to MDA-MB-231 human breast cancer xenografts [5]: No CooP peptide was detected
- homing to intracranial U87MG human glioma [6]: homed
- homing to subcutaneous HIFko tumors [7]: did not home
- homing to rat BT4C glioma xenografts [8]: homed

Substance: NH2-CGLSGLGVAGGMVRRFLVTLRIRRACGPPRVRVK(^εCbl)-CONH2 [CooP-CPP-Cbl]
- signs of tumor burden ([9]; 5 mg/kg i.v. every second day from d5): did not show any signs of tumor burden
- body weight course ([9]; 5 mg/kg i.v. every second day from d5, 4 mice/group): gained weight
- life span of the animals ([9]; 5 mg/kg i.v. every second day from d5, versus saline and free Cbl): prolonged the life span
- size of the primary tumor versus control groups ([9]; 5 mg/kg i.v. every second day, four sections/animal): no difference
